Test results: ChEMBL document CHEMBL2203081 (Bioorg Med Chem Lett, 2012)
Active and inactive are the calls of the source. The rule behind the calls is not given here.

Assays:
[1] = target: Serine/threonine-protein kinase WNK3 (Homo sapiens) (UniProt Q9BYP7); assay: Inhibition of WNK3 assessed as residual activity at 10 uM relative to control
[2] = target: Casein kinase I isoform gamma-1 (Homo sapiens) (UniProt Q9HCP0); assay: Inhibition of CSNK1G1 assessed as residual activity at 10 uM relative to control
How it was run: (§1)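 Competition kinase-binding assay (KINOMEscan) across a non-redundant panel of 329 kinases beyond the radiometric panel; residual binding expressed relative to control.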

[3] = target: Cyclin-dependent kinase 9 (Homo sapiens) (UniProt P50750); assay: Inhibition of CDK9 assessed as residual activity at 10 uM relative to control
[4] = target: MAP kinase-activated protein kinase 5 (Homo sapiens) (UniProt Q8IW41); assay: Inhibition of PRAK assessed as residual activity at 1 uM
[5] = target: Serine/threonine-protein kinase Sgk1 (Homo sapiens) (UniProt O00141); assay: Inhibition of SGK assessed as residual activity at 10 uM relative to control
[6] = target: Serine/threonine-protein kinase 24 (Homo sapiens) (UniProt Q9Y6E0); assay: Inhibition of MST3 assessed as residual activity at 1 uM
[7] = target: Tyrosine-protein kinase Lck (Homo sapiens) (UniProt P06239); assay: Inhibition of Lck assessed as residual activity at 1 uM
[8] = target: Insulin-like growth factor 1 receptor (Homo sapiens) (UniProt P08069); assay: Inhibition of IGF-1R assessed as residual activity at 1 uM
How it was run: (§2)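 Radioactivity-based enzymatic activity assay of the named kinase, run as part of a 131-kinase specificity panel at the National Centre for Protein Kinase Profiling (Dundee). Residual activity was read at the stated single inhibitor concentration.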

[9] = target: Fibroblast growth factor receptor 1 (Homo sapiens) (UniProt P11362); assay: Inhibition of FGF-R1 assessed as residual activity at 1 uM; how it was run: as §2
[10] = tested on: Mast/stem cell growth factor receptor Kit (Homo sapiens), P10721 [V559D]; assay: Inhibition of KIT V559D mutant assessed as residual activity at 10 uM relative to control
[11] = target: Proto-oncogene tyrosine-protein kinase ROS (Homo sapiens) (UniProt P08922); assay: Inhibition of ROS1 assessed as residual activity at 10 uM relative to control
[12] = target: Rho-associated protein kinase 2 (Homo sapiens) (UniProt O75116); assay: Inhibition of ROCK2 assessed as residual activity at 10 uM relative to control
[13] = tested on: Tyrosine-protein kinase ABL1 (Homo sapiens), P00519 [E255K]; assay: Inhibition of phosphorylated ABL1 E255K mutant assessed as residual activity at 10 uM relative to control
Mus musculus [14] = assay: Inhibition of LRRK2 in mouse assessed as inhibition of Ser935 autophosphorylation in brain at 100 mg/kg, ip by immunoblot method; format: functional, organism-based; parameters: dose 100 mg/kg
Mus musculus [15] = assay: Inhibition of LRRK2 in mouse assessed as inhibition of Ser910 autophosphorylation in brain at 100 mg/kg, ip by immunoblot method; format: functional, organism-based; parameters: dose 100 mg/kg
[16] = target: Serine/threonine-protein kinase 33 (Homo sapiens) (UniProt Q9BYT3); assay: Inhibition of STK33 assessed as residual activity at 10 uM
[17] = target: Homeodomain-interacting protein kinase 3 (Homo sapiens) (UniProt Q9H422); assay: Inhibition of HIPK3 assessed as residual activity at 10 uM relative to control
[18] = target: Inhibitor of nuclear factor kappa-B kinase subunit epsilon (Homo sapiens) (UniProt Q14164); assay: Inhibition of IKKe assessed as residual activity at 10 uM
[19] = target: Homeodomain-interacting protein kinase 1 (Homo sapiens) (UniProt Q86Z02); assay: Inhibition of HIPK1 assessed as residual activity at 10 uM; how it was run: as §2
[20] = target: T1, Ephrin type-B receptor 3 (Homo sapiens) (UniProt P54753); assay: Inhibition of EPHB3 assessed as residual activity at 10 uM relative to control; how it was run: as §1
T1 sequence (whole entry): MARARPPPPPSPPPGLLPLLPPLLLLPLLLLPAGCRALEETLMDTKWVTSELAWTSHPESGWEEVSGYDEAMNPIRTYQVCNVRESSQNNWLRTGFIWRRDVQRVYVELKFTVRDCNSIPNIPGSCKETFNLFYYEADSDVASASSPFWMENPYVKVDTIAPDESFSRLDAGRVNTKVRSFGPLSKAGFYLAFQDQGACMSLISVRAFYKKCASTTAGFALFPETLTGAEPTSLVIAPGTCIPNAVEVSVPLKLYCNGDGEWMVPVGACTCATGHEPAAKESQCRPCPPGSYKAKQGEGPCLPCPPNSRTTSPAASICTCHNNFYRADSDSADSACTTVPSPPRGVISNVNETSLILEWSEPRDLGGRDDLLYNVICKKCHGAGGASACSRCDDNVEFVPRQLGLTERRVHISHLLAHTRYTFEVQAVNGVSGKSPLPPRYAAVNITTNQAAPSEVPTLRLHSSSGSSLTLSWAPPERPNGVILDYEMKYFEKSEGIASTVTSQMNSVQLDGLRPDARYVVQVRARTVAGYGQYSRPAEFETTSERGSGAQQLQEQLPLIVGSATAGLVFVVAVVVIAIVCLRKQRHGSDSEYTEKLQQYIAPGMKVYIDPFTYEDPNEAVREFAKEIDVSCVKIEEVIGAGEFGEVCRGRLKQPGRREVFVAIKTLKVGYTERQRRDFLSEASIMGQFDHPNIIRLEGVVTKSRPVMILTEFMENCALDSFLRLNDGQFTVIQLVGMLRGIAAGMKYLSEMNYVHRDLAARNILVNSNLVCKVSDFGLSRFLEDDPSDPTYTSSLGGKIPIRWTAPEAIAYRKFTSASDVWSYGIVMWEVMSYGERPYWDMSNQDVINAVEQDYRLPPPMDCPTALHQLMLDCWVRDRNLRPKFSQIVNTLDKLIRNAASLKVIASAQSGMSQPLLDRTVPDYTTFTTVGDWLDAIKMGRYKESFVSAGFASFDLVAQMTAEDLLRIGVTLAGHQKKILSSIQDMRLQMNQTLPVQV

[21] = target: Epidermal growth factor receptor (Homo sapiens) (UniProt P04626+P00533+Q15303+P21860); assay: Inhibition of EGFR S752-I759del mutant assessed as residual activity at 10 uM relative to control; format: protein assay; how it was run: as §1
[22] = tested on: Epidermal growth factor receptor (Homo sapiens), P00533 [L861Q]; assay: Inhibition of EGFR L861Q mutant assessed as residual activity at 10 uM relative to control; format: protein assay; how it was run: as §1
[23] = tested on: Epidermal growth factor receptor (Homo sapiens), P00533 [L858R,T790M]; assay: Inhibition of EGFR L858R,T790M mutant assessed as residual activity at 10 uM relative to control; format: protein assay; how it was run: as §1
[24] = target: Myosin light chain kinase, smooth muscle (Homo sapiens) (UniProt Q15746); assay: Inhibition of MYLK assessed as residual activity at 10 uM relative to control
[25] = target: Ribosomal protein S6 kinase beta-1 (Homo sapiens) (UniProt P23443); assay: Inhibition of S6K1 assessed as residual activity at 1 uM

Homeodomain-interacting protein kinase 3 (Homo sapiens), sequence (Q9H422 whole entry, looked up): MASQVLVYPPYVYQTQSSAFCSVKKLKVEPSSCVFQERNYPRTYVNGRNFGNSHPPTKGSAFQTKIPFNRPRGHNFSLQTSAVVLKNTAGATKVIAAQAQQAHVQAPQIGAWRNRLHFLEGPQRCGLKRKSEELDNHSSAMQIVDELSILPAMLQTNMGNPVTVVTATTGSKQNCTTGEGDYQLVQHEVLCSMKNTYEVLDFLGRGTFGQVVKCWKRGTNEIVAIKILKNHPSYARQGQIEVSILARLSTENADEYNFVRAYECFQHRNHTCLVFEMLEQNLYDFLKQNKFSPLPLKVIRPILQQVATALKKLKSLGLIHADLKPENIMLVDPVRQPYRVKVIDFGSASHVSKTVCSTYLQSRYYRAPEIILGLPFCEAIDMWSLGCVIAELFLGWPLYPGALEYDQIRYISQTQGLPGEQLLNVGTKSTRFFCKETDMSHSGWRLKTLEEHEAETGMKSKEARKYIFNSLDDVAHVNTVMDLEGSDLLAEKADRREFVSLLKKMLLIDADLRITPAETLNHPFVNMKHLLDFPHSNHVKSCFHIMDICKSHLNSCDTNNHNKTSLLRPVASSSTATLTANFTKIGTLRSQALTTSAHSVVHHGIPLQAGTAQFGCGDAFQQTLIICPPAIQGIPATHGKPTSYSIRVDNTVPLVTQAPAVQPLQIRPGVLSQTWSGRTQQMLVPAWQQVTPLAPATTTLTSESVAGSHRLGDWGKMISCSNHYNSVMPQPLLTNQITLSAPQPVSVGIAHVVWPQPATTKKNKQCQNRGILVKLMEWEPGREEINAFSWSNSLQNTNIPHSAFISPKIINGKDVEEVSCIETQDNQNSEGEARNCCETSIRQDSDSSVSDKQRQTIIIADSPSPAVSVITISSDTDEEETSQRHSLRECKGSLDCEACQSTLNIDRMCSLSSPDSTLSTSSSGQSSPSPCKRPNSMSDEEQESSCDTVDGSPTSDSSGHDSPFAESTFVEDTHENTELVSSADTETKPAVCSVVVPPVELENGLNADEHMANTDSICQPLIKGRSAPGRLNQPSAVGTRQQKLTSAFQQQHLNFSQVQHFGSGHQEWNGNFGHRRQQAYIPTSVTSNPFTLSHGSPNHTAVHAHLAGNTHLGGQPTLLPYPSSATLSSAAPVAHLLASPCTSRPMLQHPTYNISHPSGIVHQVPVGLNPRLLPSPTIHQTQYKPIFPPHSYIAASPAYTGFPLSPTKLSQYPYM
Rho-associated protein kinase 2 (Homo sapiens), sequence (O75116 whole entry, looked up): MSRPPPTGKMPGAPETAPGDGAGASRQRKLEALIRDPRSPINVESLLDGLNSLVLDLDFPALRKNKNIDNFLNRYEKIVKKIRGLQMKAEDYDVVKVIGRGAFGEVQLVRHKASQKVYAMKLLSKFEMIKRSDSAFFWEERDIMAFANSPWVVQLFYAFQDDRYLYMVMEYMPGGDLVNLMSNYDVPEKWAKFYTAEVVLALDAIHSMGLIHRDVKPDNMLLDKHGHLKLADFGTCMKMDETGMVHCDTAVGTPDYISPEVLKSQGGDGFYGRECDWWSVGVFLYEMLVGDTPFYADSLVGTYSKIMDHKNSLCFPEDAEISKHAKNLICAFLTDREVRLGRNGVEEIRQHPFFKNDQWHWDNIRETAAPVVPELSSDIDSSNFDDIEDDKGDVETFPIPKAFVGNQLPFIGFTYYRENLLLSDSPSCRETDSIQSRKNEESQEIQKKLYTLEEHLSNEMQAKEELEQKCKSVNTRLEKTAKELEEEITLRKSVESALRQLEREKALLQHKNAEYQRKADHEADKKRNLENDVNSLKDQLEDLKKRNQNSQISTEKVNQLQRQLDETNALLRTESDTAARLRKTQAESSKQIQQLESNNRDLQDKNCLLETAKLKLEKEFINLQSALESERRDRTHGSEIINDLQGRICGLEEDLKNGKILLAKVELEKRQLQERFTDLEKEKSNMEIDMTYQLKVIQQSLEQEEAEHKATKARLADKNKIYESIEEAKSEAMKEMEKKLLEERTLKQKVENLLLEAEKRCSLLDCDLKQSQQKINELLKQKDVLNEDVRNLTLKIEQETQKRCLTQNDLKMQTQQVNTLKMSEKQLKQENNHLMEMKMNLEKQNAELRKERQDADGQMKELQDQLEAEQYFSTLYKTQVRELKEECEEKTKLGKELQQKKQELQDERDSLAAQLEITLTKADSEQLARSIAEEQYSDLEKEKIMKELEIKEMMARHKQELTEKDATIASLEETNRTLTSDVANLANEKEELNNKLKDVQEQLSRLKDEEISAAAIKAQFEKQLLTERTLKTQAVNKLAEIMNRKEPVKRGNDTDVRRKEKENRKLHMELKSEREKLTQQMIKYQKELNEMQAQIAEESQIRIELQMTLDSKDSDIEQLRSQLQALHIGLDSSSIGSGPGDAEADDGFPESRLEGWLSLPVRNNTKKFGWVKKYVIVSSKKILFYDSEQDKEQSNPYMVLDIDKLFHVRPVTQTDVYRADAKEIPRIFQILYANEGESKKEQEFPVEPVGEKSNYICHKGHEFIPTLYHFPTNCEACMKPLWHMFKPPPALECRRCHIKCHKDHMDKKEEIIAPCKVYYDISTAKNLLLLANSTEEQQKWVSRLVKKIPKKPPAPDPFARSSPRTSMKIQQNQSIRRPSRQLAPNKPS
Tyrosine-protein kinase Lck (Homo sapiens), sequence (P06239 2-509 limits assumed): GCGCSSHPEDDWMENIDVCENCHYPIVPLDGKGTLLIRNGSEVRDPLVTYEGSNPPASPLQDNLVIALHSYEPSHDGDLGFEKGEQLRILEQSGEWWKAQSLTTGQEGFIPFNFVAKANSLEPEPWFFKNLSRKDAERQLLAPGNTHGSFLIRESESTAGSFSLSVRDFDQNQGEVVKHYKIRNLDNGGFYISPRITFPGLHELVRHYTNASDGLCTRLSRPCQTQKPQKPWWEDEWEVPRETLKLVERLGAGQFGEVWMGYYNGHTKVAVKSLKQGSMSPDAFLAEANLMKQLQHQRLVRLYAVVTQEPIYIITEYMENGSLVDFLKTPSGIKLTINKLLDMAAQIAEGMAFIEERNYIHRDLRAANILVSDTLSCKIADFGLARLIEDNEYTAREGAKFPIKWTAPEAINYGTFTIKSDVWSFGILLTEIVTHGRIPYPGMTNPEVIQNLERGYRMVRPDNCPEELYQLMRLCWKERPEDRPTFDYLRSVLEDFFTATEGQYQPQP
Inhibitor of nuclear factor kappa-B kinase subunit epsilon (Homo sapiens), sequence (Q14164 whole entry): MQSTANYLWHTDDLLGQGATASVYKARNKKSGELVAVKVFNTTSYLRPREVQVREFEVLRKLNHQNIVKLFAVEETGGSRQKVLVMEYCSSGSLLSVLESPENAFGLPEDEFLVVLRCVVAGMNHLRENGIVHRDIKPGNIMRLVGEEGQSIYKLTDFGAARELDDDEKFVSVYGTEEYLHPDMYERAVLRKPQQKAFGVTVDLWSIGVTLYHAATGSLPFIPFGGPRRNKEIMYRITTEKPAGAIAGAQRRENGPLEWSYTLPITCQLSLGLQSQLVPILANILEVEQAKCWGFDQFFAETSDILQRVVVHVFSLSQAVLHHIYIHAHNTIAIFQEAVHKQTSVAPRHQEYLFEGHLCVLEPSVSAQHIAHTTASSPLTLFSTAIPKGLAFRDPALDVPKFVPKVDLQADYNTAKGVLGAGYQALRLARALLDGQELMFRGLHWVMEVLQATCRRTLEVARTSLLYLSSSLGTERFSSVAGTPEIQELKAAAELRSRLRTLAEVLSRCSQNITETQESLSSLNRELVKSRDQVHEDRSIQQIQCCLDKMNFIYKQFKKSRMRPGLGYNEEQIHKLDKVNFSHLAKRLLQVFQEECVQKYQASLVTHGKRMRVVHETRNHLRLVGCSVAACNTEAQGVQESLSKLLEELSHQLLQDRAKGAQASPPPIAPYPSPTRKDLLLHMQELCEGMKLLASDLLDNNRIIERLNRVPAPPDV
Tyrosine-protein kinase ABL1 (Homo sapiens), P00519 [E255K], sequence (P00519 whole entry E255K): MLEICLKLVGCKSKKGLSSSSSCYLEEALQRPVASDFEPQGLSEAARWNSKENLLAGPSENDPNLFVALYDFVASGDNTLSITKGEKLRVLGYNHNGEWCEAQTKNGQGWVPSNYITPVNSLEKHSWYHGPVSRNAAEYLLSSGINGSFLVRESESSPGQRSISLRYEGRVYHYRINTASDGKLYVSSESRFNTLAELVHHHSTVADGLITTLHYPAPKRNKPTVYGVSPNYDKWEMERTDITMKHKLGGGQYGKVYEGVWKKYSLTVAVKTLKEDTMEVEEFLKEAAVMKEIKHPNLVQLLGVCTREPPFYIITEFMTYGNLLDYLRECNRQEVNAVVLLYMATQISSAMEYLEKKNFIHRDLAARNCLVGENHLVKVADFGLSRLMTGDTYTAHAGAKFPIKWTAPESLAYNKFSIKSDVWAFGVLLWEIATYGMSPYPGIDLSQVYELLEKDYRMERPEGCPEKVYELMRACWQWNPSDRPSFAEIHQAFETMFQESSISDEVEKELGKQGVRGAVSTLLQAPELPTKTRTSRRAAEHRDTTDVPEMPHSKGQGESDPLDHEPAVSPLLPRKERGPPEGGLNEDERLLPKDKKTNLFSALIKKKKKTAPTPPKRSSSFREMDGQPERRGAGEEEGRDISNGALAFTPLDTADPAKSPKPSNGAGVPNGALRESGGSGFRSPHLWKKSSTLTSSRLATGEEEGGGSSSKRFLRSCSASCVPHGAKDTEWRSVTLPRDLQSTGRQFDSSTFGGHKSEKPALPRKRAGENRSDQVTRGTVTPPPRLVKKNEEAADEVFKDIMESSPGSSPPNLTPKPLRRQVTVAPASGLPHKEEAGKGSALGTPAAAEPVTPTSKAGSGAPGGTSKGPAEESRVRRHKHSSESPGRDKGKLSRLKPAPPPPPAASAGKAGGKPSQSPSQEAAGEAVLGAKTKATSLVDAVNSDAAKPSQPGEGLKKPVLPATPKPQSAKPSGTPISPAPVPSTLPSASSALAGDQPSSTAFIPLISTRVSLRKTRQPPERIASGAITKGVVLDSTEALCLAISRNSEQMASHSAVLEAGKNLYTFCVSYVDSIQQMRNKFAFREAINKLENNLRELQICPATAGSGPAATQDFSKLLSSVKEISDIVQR

## O=C(Nc1cccnc1)c1cc(-c2ccnc(F)c2)ccc1OCc1ccccc1
[1]
  Activity: 62%
[2]
  Activity: 79%
[3]
  Activity: 57%
[4]
  Activity: 109%
[5]
  Activity: 33%
[6]
  Activity: 101%
[7]
  Activity: 113%
[8]
  Activity: 123%
[9]
  Activity: 110%
[10]
  Activity: 70%
[11]
  Activity: 73%
[12]
  Activity: 47%
[13]
  Activity: 75%
Mus musculus [14]
  inhibition: inactive
Mus musculus [15]
  inhibition: inactive
[16]
  Activity: 56%
[17]
  Activity: 58%
[18]
  Activity: 102%
[19]
  Activity: 61%
[20]
  Activity: 67%
[21]
  Activity: 81%
[22]
  Activity: 65%
[23]
  Activity: 46%
[24]
  Activity: 27%
[25]
  Activity: 101%
